# Assay results as given in BindingDB's records for doi:10.1021/acs.jmedchem.9b00634 (2019).
# *1 amine or outer side, *2 acyl side, *3 side chain or, on linkers, in order; H or OH if unused. Where a SMILES comes first, the peptide text is derived from it. The star is where a group is joined. NH(CH2)3O(βDGlc) = OC[C@H]1O[C@@H](OCCCN*)[C@H](O)[C@@H](O)[C@@H]1O; Glutaryl = O=C(CCCC(=O)[*:2])[*:1]
# Experiments:
# [1] = Binding affinity to GLUT1 in human MDA-MB-231 cells assessed as cytotoxicity by measuring reduction in cell viability measured after 24 hrs by CCK8 assay
# [2] = Binding affinity to GLUT1 in human A549 cells assessed as cytotoxicity by measuring reduction in cell viability measured after 24 hrs by CCK8 assay
# [3] = Binding affinity to GLUT1 in human NCI-H1437 cells assessed as cytotoxicity by measuring reduction in cell viability measured after 24 hrs by CCK8 assay
# [4] = Binding affinity to GLUT1 in human HGC27 cells assessed as cytotoxicity by measuring reduction in cell viability measured after 24 hrs by CCK8 assay
# [5] = Binding affinity to GLUT1 in human NCI-H460 cells assessed as cytotoxicity by measuring reduction in cell viability measured after 24 hrs by CCK8 assay
# [6] = Binding affinity to GLUT1 in human L02 cells assessed as cytotoxicity by measuring reduction in cell viability measured after 24 hrs by CCK8 assay
# [7] = Binding affinity to GLUT1 in human PC3 cells assessed as cytotoxicity by measuring reduction in cell viability measured after 24 hrs by CCK8 assay
# [8] = biological target: T1, Solute carrier family 2, facilitated glucose transporter member 1 (Homo sapiens, UniProt P11166); assay: Binding affinity to GLUT1 in human A549 cells assessed as cytotoxicity by measuring reduction in cell viability measured after 24 hrs by CCK8 assay
# T1 sequence (P11166 whole entry): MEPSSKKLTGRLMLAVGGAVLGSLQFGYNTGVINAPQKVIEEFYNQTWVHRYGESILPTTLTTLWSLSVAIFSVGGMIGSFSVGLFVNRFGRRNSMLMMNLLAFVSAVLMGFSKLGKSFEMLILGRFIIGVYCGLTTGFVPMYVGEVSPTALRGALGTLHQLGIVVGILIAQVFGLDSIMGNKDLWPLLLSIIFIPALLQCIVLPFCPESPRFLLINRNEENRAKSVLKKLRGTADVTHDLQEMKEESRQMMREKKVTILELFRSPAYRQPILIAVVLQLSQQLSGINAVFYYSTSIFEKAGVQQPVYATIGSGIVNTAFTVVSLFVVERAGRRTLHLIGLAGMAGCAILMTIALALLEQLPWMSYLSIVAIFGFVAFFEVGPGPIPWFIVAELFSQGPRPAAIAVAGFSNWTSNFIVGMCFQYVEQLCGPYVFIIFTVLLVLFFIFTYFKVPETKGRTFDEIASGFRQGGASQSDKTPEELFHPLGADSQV
# Procedure, shortened: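 Cells (A549, H460, H1437, PC-3, HGC-27, MDA-MB-231, HEK-293T, L-02) seeded at about 2×10^3/well and grown overnight. Treated 24 h with a peptide concentration series in serum-free medium. Viability by CCK-8; IC50 taken as 50% inhibition versus untreated cells. Average of three experiments, each in triplicate.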
SMILES,IC50 [1] [µM],IC50 [2] [µM],IC50 [3] [µM],IC50 [4] [µM],IC50 [5] [µM],IC50 [6] [µM],IC50 [7] [µM],IC50 [8] [µM]
CC[C@H](C)[C@H](NC(=O)[C@H](Cc1ccccc1)NC(=O)[C@H](CCCNC(=N)N)NC(=O)[C@H](C)NC(=O)[C@@H](NC(=O)[C@H](CO)NC(=O)[C@H](CCCNC(=N)N)NC(=O)[C@H](CCSC)NC(=O)[C@H](C)NC(=O)[C@H](CCCNC(=N)N)NC(=O)[C@H](Cc1ccccc1)NC(=O)[C@H](Cc1c[nH]c2ccccc12)NC(=O)CNC(=O)[C@@H](N)CCCNC(=N)N)[C@@H](C)CC)C(=O)N[C@@H](C)C(=O)N[C@@H](CCCNC(=N)N)C(=O)N[C@@H](CCC(=O)O)C(=O)N[C@@H](CCCNC(=N)N)C(=O)N[C@@H](CC(C)C)C(=O)N[C@@H](CCCNC(=N)N)C(=O)N[C@@H](CCC(=O)O)C(=O)N[C@@H](Cc1cnc[nH]1)C(=O)N[C@@H](CC(C)C)C(=O)O (H-RGWFRAMRSIARFIARERLREHL-OH),10.5,14.3,16.5,12.5,12.9,12.6,15.6,–
CC[C@H](C)[C@H](NC(=O)[C@H](Cc1ccccc1)NC(=O)[C@H](CCCNC(=N)N)NC(=O)[C@H](C)NC(=O)[C@@H](NC(=O)[C@H](CO)NC(=O)[C@H](CCCNC(=N)N)NC(=O)[C@H](CCSC)NC(=O)[C@H](C)NC(=O)[C@H](CCCNC(=N)N)NC(=O)[C@H](Cc1ccccc1)NC(=O)[C@H](Cc1c[nH]c2ccccc12)NC(=O)CNC(=O)[C@H](CCCNC(=N)N)NC(=O)CCCC(=O)NCCCO[C@@H]1O[C@H](CO)[C@@H](O)[C@H](O)[C@H]1O)[C@@H](C)CC)C(=O)N[C@@H](C)C(=O)N[C@@H](CCCNC(=N)N)C(=O)N[C@@H](CCC(=O)O)C(=O)N[C@@H](CCCNC(=N)N)C(=O)N[C@@H](CC(C)C)C(=O)N[C@@H](CCCNC(=N)N)C(=O)N[C@@H](CCC(=O)O)C(=O)N[C@@H](Cc1cnc[nH]1)C(=O)N[C@@H](CC(C)C)C(=O)O ({NH(CH2)3O(βDGlc)-Glutaryl}-RGWFRAMRSIARFIARERLREHL-OH),10.1,–,–,12.6,8.5,25.9,6.9,9.6
